Source: ChEMBL document CHEMBL4406800, “Discovery of Potent Protease-Activated Receptor 4 Antagonists with in Vivo Antithrombotic Efficacy” (J Med Chem, 2019)

Tests used:
[1] = Stability in human liver microsomes assessed as parent compound remaining measured after 10 mins; type: ADME, Microsome; settings: for remaining at 10 min: liver microsomes, read-out: Stability; for Stability: microsomes, 10 min
[2] = Stability in rat liver microsomes assessed as parent compound remaining measured after 10 mins; type: ADME, Microsome; settings: read-out: Stability
[3] = target: T1, Proteinase-activated receptor 4 (Homo sapiens, UniProt Q96RI0); assay: Antagonist activity at full-length human PAR4 expressed in HEK293 cells assessed as inhibition of AYPGKF-induced intracellular calcium mobilization preincubated for 30 mins followed by AYPGKF addition and measured by calcium indicator-based FLIPR assay; type: functional, cell-based
T1 sequence (Q96RI0 whole entry): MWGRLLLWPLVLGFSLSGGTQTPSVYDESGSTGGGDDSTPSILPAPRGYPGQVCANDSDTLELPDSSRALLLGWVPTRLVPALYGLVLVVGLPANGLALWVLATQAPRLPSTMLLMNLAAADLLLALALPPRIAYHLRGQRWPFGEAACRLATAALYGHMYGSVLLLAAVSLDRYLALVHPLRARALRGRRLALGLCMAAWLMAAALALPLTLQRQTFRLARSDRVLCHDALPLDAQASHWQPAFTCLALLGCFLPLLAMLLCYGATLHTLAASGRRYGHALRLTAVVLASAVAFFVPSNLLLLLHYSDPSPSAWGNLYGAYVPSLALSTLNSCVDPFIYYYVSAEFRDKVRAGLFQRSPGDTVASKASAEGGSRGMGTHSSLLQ

[4] = Half life in human liver microsomes; type: ADME, Microsome; settings: for t1/2: microsomes
[5] = Half life in rat liver microsomes; type: ADME, Microsome
[6] = Clearance in rat at 2 mg/kg, po or 0.5 mg/kg, iv administered as infusion for 10 mins; type: ADME, organism-based; settings: in vivo
[7] = Half life in rat at 2 mg/kg, po or 0.5 mg/kg, iv administered as infusion for 10 mins; type: ADME, organism-based; settings: in vivo
[8] = Oral bioavailability in rat at 2 mg/kg; type: ADME, organism-based; settings: in vivo
Procedure, shortened: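 Rat dosing: iv 0.5 mpk as a 10 min infusion in 25/75 propylene glycol/PEG400 at 2 ml/kg. po 2 mpk in 5/5/90 EtOH/TPGS/PEG300 at 5 mL/kg.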

| Compound | remaining at 10 min [1] | remaining at 10 min [2] | IC50 [3] | further results |
| --- | --- | --- | --- | --- |
| COc1ccc2oc(-c3cn4nc(OC)sc4n3)cc2c1 | 30% | 38% |  |  |
| COc1nn2cc(-c3cc4cccc(OC)c4o3)nc2s1 | 25% | 11% | 2.8 nM |  |
| CS(=O)(=O)c1nn2cc(-c3cc4ccccc4o3)nc2s1 |  |  | 820 nM |  |
| COc1cc(OC)c2cc(-c3cn4nc(OC)sc4n3)oc2c1 |  | 70% |  | Stability [1]: 86%; t1/2 [4]: 17 min; half-life [5]: 22 min; clearance [6]: 33 mL/min/kg; half-life [7]: 192 min; bioavailability [8]: 1% |
| COc1nn2cc(-c3cc4c(OCc5ccccc5)cccc4o3)nc2s1 | 85% | 75% | 24 nM |  |
| CC(C)Oc1nn2cc(-c3cc4ccccc4o3)nc2s1 |  |  | 760 nM |  |
| CNc1nn2cc(-c3cc4ccccc4o3)nc2s1 | 65% | 2% | 110 nM |  |
| COc1nn2cc(-c3cc4c(OC)cccc4o3)nc2s1 | 40% | 42% | 7.6 nM |  |
| COc1nn2cc(-c3cc4ccc(OCc5ccccc5)cc4o3)nc2s1 | 94% | 68% |  |  |
| CCc1nn2cc(-c3cc4ccccc4o3)nc2s1 | 30% | 3% | 38 nM |  |
| COc1nn2cc(-c3cc4ccc(OC)c(OC)c4o3)nc2s1 | 20% | 3% |  |  |
| CCOc1nn2cc(-c3cc4ccccc4o3)nc2s1 | 57% | 37% | 67 nM |  |
| CCSc1nn2cc(-c3cc4ccccc4o3)nc2s1 | 45% | 35% | 2900 nM |  |
| COc1nn2cc(-c3cc4c(OC)ccc(OC)c4o3)nc2s1 | 55% | 28% |  |  |
| c1ccc2oc(-c3cn4nc(C5CC5)sc4n3)cc2c1 | 62% | 53% | 530 nM |  |
| COc1nn2cc(-c3cc4ccccc4o3)nc2s1 |  | 31% | 4 nM | Stability [1]: 80%; t1/2 [4]: 6.9 min |
| COc1ccc2cc(-c3cn4nc(OC)sc4n3)oc2c1 | 57% | 55% |  |  |
| Cc1nn2cc(-c3cc4ccccc4o3)nc2s1 | 20% | 4% | 37 nM |  |
| c1ccc(Sc2nn3cc(-c4cc5ccccc5o4)nc3s2)cc1 |  |  | 1900 nM |  |
| CSc1nn2cc(-c3cc4ccccc4o3)nc2s1 | 25% | 4% | 11 nM | half-life ([4]; liver microsomes): 5.4 min |
| COc1cc(OCc2ccccc2)c2cc(-c3cn4nc(OC)sc4n3)oc2c1 |  |  |  | bioavailability [8]: 27% |

Continued, in another order:

| remaining at 10 min [1] | remaining at 10 min [2] | IC50 [3] | Compound | further results |
| --- | --- | --- | --- | --- |
| 86% | 64% | 3.2 nM | COc1cc(OCc2cccc(COc3ccccc3)c2)c2cc(-c3cn4nc(OC)sc4n3)oc2c1 |  |
| 88% | 84% | 1.3 nM | COc1cc(OCc2ccc(OCc3ccccc3)cc2)c2cc(-c3cn4nc(OC)sc4n3)oc2c1 |  |
|  |  | 11 nM | COc1cc(OCc2ccc(Cl)cc2)c2cc(-c3cn4nc(OC)sc4n3)oc2c1 |  |
| 65% | 36% | 0.81 nM | COc1cc(OCCOc2ccccc2)c2cc(-c3cn4nc(OC)sc4n3)oc2c1 |  |
| 89% | 43% | 1.1 nM | COc1cc(OCCc2ccccc2)c2cc(-c3cn4nc(OC)sc4n3)oc2c1 |  |
| 97% | 49% | 3.1 nM | COc1cc(OCc2cccc(O)c2)c2cc(-c3cn4nc(OC)sc4n3)oc2c1 |  |
| 82% | 28% | 19 nM | COc1cc(OCc2ccccc2OC)c2cc(-c3cn4nc(OC)sc4n3)oc2c1 |  |
| 75% | 25% | 1.8 nM | COc1cc(OCCOCc2ccccc2)c2cc(-c3cn4nc(OC)sc4n3)oc2c1 |  |
| 93% | 79% | 3.1 nM | COc1cc(OCc2cccc(C(F)(F)F)c2)c2cc(-c3cn4nc(OC)sc4n3)oc2c1 |  |
| 80% | 45% | 0.89 nM | COc1cc(OCc2cccc(Sc3ccccc3)c2)c2cc(-c3cn4nc(OC)sc4n3)oc2c1 |  |
| 82% | 79% | 3.3 nM | COc1cc(OCc2cccc(Cl)c2)c2cc(-c3cn4nc(OC)sc4n3)oc2c1 |  |
| 94% | 22% | 3.2 nM | COc1cc(OCc2ccccc2OCc2ccccc2)c2cc(-c3cn4nc(OC)sc4n3)oc2c1 |  |
| 73% | 64% | 1.6 nM | COc1ccc(COc2cc(OC)cc3oc(-c4cn5nc(OC)sc5n4)cc23)cc1 |  |
|  |  | 3.4 nM | COc1cc(OCc2ccccc2C(F)(F)F)c2cc(-c3cn4nc(OC)sc4n3)oc2c1 |  |
| 100% |  | 0.98 nM | COc1cc(OCc2cccc(C#N)c2)c2cc(-c3cn4nc(OC)sc4n3)oc2c1 |  |
| 90% | 46% | 1.6 nM | COc1cc(OCc2ccccc2C)c2cc(-c3cn4nc(OC)sc4n3)oc2c1 |  |
| 79% | 90% | 4.3 nM | COc1cc(OCc2ccc(C(F)(F)F)cc2)c2cc(-c3cn4nc(OC)sc4n3)oc2c1 |  |
| 69% | 34% | 9.4 nM | COc1cccc(COc2cc(OC)cc3oc(-c4cn5nc(OC)sc5n4)cc23)c1 |  |
| 99% | 68% | 2.4 nM | COc1cc(OCc2cccc(CCc3ccccc3)c2)c2cc(-c3cn4nc(OC)sc4n3)oc2c1 |  |
| 95% | 78% | 2.3 nM | COc1cc(OCc2ccccc2Cl)c2cc(-c3cn4nc(OC)sc4n3)oc2c1 |  |
|  |  | 27 nM | COc1cc(OCc2cccc(CO)c2)c2cc(-c3cn4nc(OC)sc4n3)oc2c1 |  |
| 86% | 42% | 1.2 nM | COc1cc(OCc2cccc(Oc3ccccc3)c2)c2cc(-c3cn4nc(OC)sc4n3)oc2c1 |  |
